{"source": "ChEMBL document CHEMBL3393048", "about": "“Discovery of potent cytotoxic ortho-aryl chalcones as new scaffold targeting tubulin and mitosis with affinity-based fluorescence” (J Med Chem, 2014)", "key": {"A549": {"system": "A549", "assay": "Antiproliferative activity against human A549 cells after 48 hrs by SRB method", "assay_type": "functional, cell-based", "conditions": "A549, 48 h", "outline": "(§1)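 SRB assay. Cells in DMEM high glucose with 10% FBS were seeded at 5000/well and grown 24 h; a day-0 plate was fixed at that point. Compounds were added in triplicate for 48 h. Cells were fixed with TCA at 4 °C for 1 h, stained with 0.4% SRB, and the dye was solubilized in 10 mM Tris pH 10.4. OD was read at 515 nm with day-0 OD subtracted. IC50 came from nonlinear regression of dose–response curves from at least two independent experiments.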"}, "MCF7": {"system": "MCF7", "assay": "Antiproliferative activity against human MCF7 cells after 48 hrs by SRB method", "assay_type": "functional, cell-based", "conditions": "MCF7, 48 h", "outline": "(§2)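 SRB assay. Cells in DMEM high glucose with 10% FBS were seeded at 5000/well and grown 24 h; a day-0 plate was fixed at that point. Compounds were added in triplicate for 48 h. IC50 came from nonlinear regression of dose–response curves from at least two independent experiments.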"}, "HepG2": {"system": "HepG2", "assay": "Antiproliferative activity against human HepG2 cells after 48 hrs by SRB method", "assay_type": "functional, cell-based", "conditions": "HepG2, 48 h", "outline": "as §2"}, "SW480": {"system": "SW480", "assay": "Antiproliferative activity against human SW480 cells after 48 hrs by SRB method", "assay_type": "functional, cell-based", "conditions": "SW480, 48 h", "outline": "as §2"}, "[1]": {"assay": "Antiproliferative activity against human CNE2 cells after 48 hrs by SRB method", "assay_type": "functional, cell-based", "conditions": "CNE-2, 48 h", "outline": "as §2"}, "Tubulin (Homo sapiens)": {"target": "Tubulin (Homo sapiens) (UniProt P68371+Q9H4B7+P0DPH7+P68366+Q13509+Q71U36+P04350+Q3ZCM7+P07437+P68363+Q9BQE3+Q6PEY2+Q13885+Q9BVA1+Q9BUF5)", "assay": "Inhibition of tubulin polymerization (unknown origin) at 20 uM by DAPI staining-based fluorescence microscopy", "assay_type": "protein-complex assay"}, "[2]": {"assay": "Antiproliferative activity against vincristine-resistant human HCT8 cells after 48 hrs by SRB method", "assay_type": "functional, cell-based", "conditions": "HCT-8, 48 h", "outline": "as §1"}, "[3]": {"assay": "Antiproliferative activity against human HCT8 cells after 48 hrs by SRB method", "assay_type": "functional, cell-based", "conditions": "HCT-8, 48 h", "outline": "as §2"}}, "note": "Active and inactive are the calls of the source. The rule behind the calls is not given here.", "data": [{"smiles": "COc1ccc(/C=C/C(=O)c2ccccc2-c2ccc(OC)c(OC)c2)cc1", "values": [{"measurement": "IC50", "setting": "A549", "value": 1.6, "unit": "µM"}, {"measurement": "IC50", "setting": "MCF7", "value": 1.1, "unit": "µM"}, {"measurement": "IC50", "setting": "HepG2", "value": 0.6, "unit": "µM"}, {"measurement": "IC50", "setting": "SW480", "value": 0.89, "unit": "µM"}, {"measurement": "IC50", "setting": "[1]", "value": 0.32, "unit": "µM"}]}, {"smiles": "COc1cc(CNC(=O)c2ccccc2-c2ccc(F)cc2)cc(OC)c1OC", "values": [{"measurement": "IC50", "setting": "A549", "value": "> 50", "unit": "µM"}, {"measurement": "IC50", "setting": "MCF7", "value": "> 50", "unit": "µM"}, {"measurement": "IC50", "setting": "HepG2", "value": "> 50", "unit": "µM"}, {"measurement": "IC50", "setting": "SW480", "value": "> 50", "unit": "µM"}, {"measurement": "IC50", "setting": "[1]", "value": "> 50", "unit": "µM"}]}, {"smiles": "COc1cc(C(=O)/C=C/c2ccccc2-c2ccc(F)nc2)ccc1O", "values": [{"measurement": "IC50", "setting": "A549", "value": 13, "unit": "µM"}, {"measurement": "IC50", "setting": "MCF7", "value": 27, "unit": "µM"}, {"measurement": "IC50", "setting": "HepG2", "value": 9.9, "unit": "µM"}, {"measurement": "IC50", "setting": "SW480", "value": 8.5, "unit": "µM"}, {"measurement": "IC50", "setting": "[1]", "value": 19, "unit": "µM"}]}, {"smiles": "COc1ccc(-c2ccccc2C(=O)/C=C/c2ccc(F)cc2)cc1OC", "values": [{"measurement": "inhibition", "setting": "Tubulin (Homo sapiens)", "value": "inactive"}, {"measurement": "IC50", "setting": "A549", "value": 8.6, "unit": "µM"}, {"measurement": "IC50", "setting": "MCF7", "value": 7.1, "unit": "µM"}, {"measurement": "IC50", "setting": "HepG2", "value": 4.3, "unit": "µM"}, {"measurement": "IC50", "setting": "SW480", "value": 6.8, "unit": "µM"}, {"measurement": "IC50", "setting": "[1]", "value": 5.4, "unit": "µM"}]}, {"smiles": "COc1ccc(C(=O)/C=C/c2ccccc2-c2ccc(F)nc2)cc1", "values": [{"measurement": "IC50", "setting": "A549", "value": "> 50", "unit": "µM"}, {"measurement": "IC50", "setting": "MCF7", "value": 13, "unit": "µM"}, {"measurement": "IC50", "setting": "HepG2", "value": 8.2, "unit": "µM"}, {"measurement": "IC50", "setting": "SW480", "value": 10, "unit": "µM"}, {"measurement": "IC50", "setting": "[1]", "value": 13, "unit": "µM"}]}, {"smiles": "COc1ccc(/C=C/C(=O)c2ccccc2-c2ccc(F)nc2)cc1OC", "values": [{"measurement": "IC50", "setting": "A549", "value": 1.2, "unit": "µM"}, {"measurement": "IC50", "setting": "MCF7", "value": 2.8, "unit": "µM"}, {"measurement": "IC50", "setting": "HepG2", "value": 1, "unit": "µM"}, {"measurement": "IC50", "setting": "SW480", "value": 1.3, "unit": "µM"}, {"measurement": "IC50", "setting": "[1]", "value": 1.6, "unit": "µM"}]}, {"smiles": "COc1ccc(C(=O)/C=C/c2ccccc2-c2ccc(F)cc2)cc1OC", "values": [{"measurement": "IC50", "setting": "A549", "value": 7.5, "unit": "µM"}, {"measurement": "IC50", "setting": "MCF7", "value": 7.1, "unit": "µM"}, {"measurement": "IC50", "setting": "HepG2", "value": 6.6, "unit": "µM"}, {"measurement": "IC50", "setting": "SW480", "value": 8.3, "unit": "µM"}, {"measurement": "IC50", "setting": "[1]", "value": 7.6, "unit": "µM"}]}, {"smiles": "COc1ccc(OC)c(/C=C/C(=O)c2ccccc2-c2ccc(F)cc2)c1", "values": [{"measurement": "IC50", "setting": "A549", "value": 1.1, "unit": "µM"}, {"measurement": "IC50", "setting": "MCF7", "value": 1.7, "unit": "µM"}, {"measurement": "IC50", "setting": "HepG2", "value": 0.52, "unit": "µM"}, {"measurement": "IC50", "setting": "SW480", "value": 2.4, "unit": "µM"}, {"measurement": "IC50", "setting": "[1]", "value": 0.75, "unit": "µM"}]}, {"smiles": "COc1ccc(/C=C/C(=O)c2ccccc2-c2ccc(OC)c(OC)c2OC)cc1O", "values": [{"measurement": "IC50", "setting": "A549", "value": 0.19, "unit": "µM"}, {"measurement": "IC50", "setting": "MCF7", "value": 0.48, "unit": "µM"}, {"measurement": "IC50", "setting": "HepG2", "value": 0.23, "unit": "µM"}, {"measurement": "IC50", "setting": "SW480", "value": 0.17, "unit": "µM"}, {"measurement": "IC50", "setting": "[1]", "value": 0.16, "unit": "µM"}]}, {"smiles": "COc1ccc(CNC(=O)c2ccccc2-c2ccc(F)cc2)cc1", "values": [{"measurement": "IC50", "setting": "A549", "value": "> 50", "unit": "µM"}, {"measurement": "IC50", "setting": "MCF7", "value": "> 50", "unit": "µM"}, {"measurement": "IC50", "setting": "HepG2", "value": "> 50", "unit": "µM"}, {"measurement": "IC50", "setting": "SW480", "value": "> 50", "unit": "µM"}, {"measurement": "IC50", "setting": "[1]", "value": "> 50", "unit": "µM"}]}, {"smiles": "COc1ccc(/C=C/C(=O)c2ccccc2-c2cccnc2)cc1", "values": [{"measurement": "IC50", "setting": "A549", "value": 0.58, "unit": "µM"}, {"measurement": "IC50", "setting": "MCF7", "value": 0.83, "unit": "µM"}, {"measurement": "IC50", "setting": "HepG2", "value": 0.097, "unit": "µM"}, {"measurement": "IC50", "setting": "SW480", "value": 0.2, "unit": "µM"}, {"measurement": "IC50", "setting": "[1]", "value": 0.064, "unit": "µM"}]}, {"smiles": "O=C(/C=C/c1ccccc1-c1ccc(F)nc1)c1cccc(O)c1", "values": [{"measurement": "IC50", "setting": "A549", "value": 6.9, "unit": "µM"}, {"measurement": "IC50", "setting": "MCF7", "value": 12, "unit": "µM"}, {"measurement": "IC50", "setting": "HepG2", "value": 6.4, "unit": "µM"}, {"measurement": "IC50", "setting": "SW480", "value": 7.4, "unit": "µM"}, {"measurement": "IC50", "setting": "[1]", "value": 8.7, "unit": "µM"}]}, {"smiles": "COc1ccc(/C=C/C(=O)c2ccccc2-c2ccc(F)nc2)cc1", "values": [{"measurement": "IC50", "setting": "A549", "value": 0.93, "unit": "µM"}, {"measurement": "IC50", "setting": "MCF7", "value": 2.7, "unit": "µM"}, {"measurement": "IC50", "setting": "HepG2", "value": 0.29, "unit": "µM"}, {"measurement": "IC50", "setting": "SW480", "value": 0.33, "unit": "µM"}, {"measurement": "IC50", "setting": "[1]", "value": 0.16, "unit": "µM"}]}, {"smiles": "COc1cc(C(=O)/C=C/c2ccccc2-c2ccc(F)cc2)ccc1O", "values": [{"measurement": "IC50", "setting": "A549", "value": 4.6, "unit": "µM"}, {"measurement": "IC50", "setting": "MCF7", "value": 5.4, "unit": "µM"}, {"measurement": "IC50", "setting": "HepG2", "value": 3.1, "unit": "µM"}, {"measurement": "IC50", "setting": "SW480", "value": 4.2, "unit": "µM"}, {"measurement": "IC50", "setting": "[1]", "value": 4.8, "unit": "µM"}]}, {"smiles": "CC(=O)O[C@H]1C(=O)[C@@]2(C)[C@H]([C@H](OC(=O)c3ccccc3)[C@]3(O)C[C@H](OC(=O)[C@H](O)[C@@H](NC(=O)c4ccccc4)c4ccccc4)C(C)=C1C3(C)C)[C@]1(OC(C)=O)CO[C@@H]1C[C@@H]2O", "note": "[PACLITAXEL]", "values": [{"measurement": "IC50", "setting": "[2]", "value": 2.6, "unit": "µM"}, {"measurement": "IC50", "setting": "HepG2", "value": 0.028, "unit": "µM"}, {"measurement": "IC50", "setting": "[3]", "value": 0.021, "unit": "µM"}, {"measurement": "IC50", "setting": "SW480", "value": 0.007, "unit": "µM"}]}, {"smiles": "COc1ccc(-c2ccccc2C(=O)/C=C/c2ccc(Br)cc2)cc1OC", "values": [{"measurement": "inhibition", "setting": "Tubulin (Homo sapiens)", "value": "inactive"}, {"measurement": "IC50", "setting": "A549", "value": 6.8, "unit": "µM"}, {"measurement": "IC50", "setting": "MCF7", "value": 8.3, "unit": "µM"}, {"measurement": "IC50", "setting": "HepG2", "value": 3.3, "unit": "µM"}, {"measurement": "IC50", "setting": "SW480", "value": 6.5, "unit": "µM"}, {"measurement": "IC50", "setting": "[1]", "value": 4.8, "unit": "µM"}]}]}
